In ChEMBL document CHEMBL4513216, “Probing the Open Global Health Chemical Diversity Library for Multistage-Active Starting Points for Next-Generation Antimalarials” (ACS Infect Dis, 2020):

test: Toxicity liver stage against HepG2, at 10uM; format: cell-based; design: test concentration 10 uM, cell line HepG2-A16-CD81EGFP; details: human, HepG2-A16-CD81EGFP cells; read-out: INHIBITION
How it was run: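 Uninfected HepG2-A16-CD81EGFP cells, 3 × 10^3 per well, 1536-well, plated on prespotted compound at 10 μM final, parasite-free screening media added to match infected plates; puromycin 10 μM positive, DMSO 0.5% negative; run in parallel with 48 h PbLuc assay at 37 °C, 5% CO2; viability by CellTiter-Glo luminescence, normalized to controls.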

In order of falling cytotoxicity at 10 µM:
1. CSC(C)(C)CNC(=O)NCc1cccc(-n2ccnc2)c1  32.9%
2. NCCNS(=O)(=O)Cc1ccc(Br)cc1  19.4%
3. O=C(c1ccc(N2CCCC2)nc1)N1CCCC(c2nccs2)C1 (configuration not stated)  15.4%
4. CC(=O)N1CC(=O)N(c2ccccc2)CC12CCN(Cc1ccsc1)C2 (configuration not stated)  13.4%
5. COc1cc(N2C[C@H]3CN(CCN4CCCC4)C(=O)[C@H]3C2)ncn1  12.7%
6. CCCc1noc(CCC(=O)N2CCCC(c3ccn[nH]3)C2)n1 (configuration not stated)  12.2%
7. Cn1cc(CN2C[C@@H]3COC[C@]3(C(=O)N3CCCO3)C2)cn1  12.1%
8. O=C(C1=CCCC1)N1CC[C@]2(C[C@H](OCc3cccnc3)CO2)C1  11.7%
9. COCCCN(Cc1ccncc1)C(=O)C1COc2ccccc2C1 (configuration not stated)  11.5%
10. CN1C(=O)CCCC12CCCN(Cc1nccs1)C2 (configuration not stated)  11.4%
11. O=C(C1CN(Cc2ccoc2)CC12CCOCC2)N1CCCC1 (configuration not stated)  11.2%
12. O=C(NCc1cc[nH]n1)NCC(O)COc1cccc(F)c1 (configuration not stated)  10.3%
13. OC1(CN2CCOC(Cn3cncn3)C2)CCCCC1 (configuration not stated)  9.87%
14. CC(C)n1ccc(-c2cc(C(=O)N3CCN(C)CC3)c3ccccn23)n1  9.49%
15. Cc1nn(C)c2cnn(Cc3ccc(C(=O)NC4CC4)o3)c12  9.43%
16. Cn1cncc1CN1CCC2(CCCN2c2ncccn2)CC1  9.37%
17. CCCC(=O)N1CCC(c2nc(O)c3c(n2)CCN(C2CCCC2)C3)C1 (configuration not stated)  9.34%
18. CCOC1CC2(CCN(CCO)CC2)c2ccc(C)cc21 (configuration not stated)  9.01%
19. CCCS(=O)(=O)N1CCC2(CCN(Cc3cccc(F)c3)C2=O)C1 (configuration not stated)  8.07%
20. CCN1CCCC(c2nc(O)c3cc(C)ccc3n2)C1 (configuration not stated)  8.02%
21. CC(=O)NCCC(=O)NC1(c2ccc(Cl)c(Cl)c2)CC1  7.49%
22. CN(C)[C@@H]1CN(Cc2cnn(C)c2)[C@@H]2COC[C@H]12  7.37%
23. COc1ccc(CNCC(C)Oc2ccccn2)cc1Cl (configuration not stated)  7.36%
24. O=C(O)c1nnn(-c2cc(F)cc(F)c2)c1-c1ccncc1  7.16%
25. O=C(CCc1nc2cccnc2[nH]1)Nc1ccc2c(c1)OCC(=O)N2  6.78%
26. O=S(=O)(C1CC1)N1CCOCC2(CN(c3ncccn3)CCO2)C1 (configuration not stated)  6.37%
27. Cc1cnc(N2CCC3(CC2)CC3C(=O)NCC2CC2)nc1 (configuration not stated)  6.34%
28. COCCN1CCCC1c1nccnc1Nc1nc(C)cs1 (configuration not stated)  6.02%
29. COCCN1CCCc2sc(C(=O)Nc3ccc(C)nc3)nc21  5.92%
30. NC(=O)c1cccc(CNCC=Cc2ccccc2)c1  5.62%
31. Cn1nnc2cc(C(=O)NS(=O)(=O)c3ccc(F)cc3)ccc21  5.46%
32. CC(=O)N1CCN(CCNS(=O)(=O)c2cc(F)ccc2C)CC1  5.42%
33. CCc1ccc(OCC(O)CN2CCC(O)CC2)cc1 (configuration not stated)  3.99%
34. N#Cc1ccc(CNC(=O)NCCC(=O)NC2CCCC2)c(F)c1  3.79%
35. O=C(c1ccoc1)N1C[C@@H]2[C@@H](C1)OCC(=O)N2Cc1cccnc1  3.33%
36. Cc1cc(CN2CCN(C(C)c3nc(C(C)C)no3)CC2)no1 (configuration not stated)  3.29%
37. NCCC(=O)N1CCC2(CC1)CN(C(=O)c1ccc(Cl)cc1)CCO2  3.1%
38. COCCNC(C)c1ccc(-c2cccnc2)cc1 (configuration not stated)  2.7%
39. CN1CCO[C@@H]2CN(S(=O)(=O)c3ccc(F)cc3)CC[C@@H]2C1  2.56%
40. O=C(O)c1ccc2c(c1)C1(CCCCC1)CN2C(=O)c1cccc(F)c1  2.49%
41. Cn1cc(C[C@H]2[C@H](N3CCOCC3)CCN2C(=O)c2ccco2)cn1  2.44%
42. CN1CCCC(CCC(=O)NCCCn2ncc3ccccc32)C1 (configuration not stated)  2.39%
43. c1cc(CN2CCCC23CCCN(Cc2ccoc2)C3)ccn1 (configuration not stated)  2.25%
44. COCCNC(=O)Cn1ccc2ccc(F)cc21  2.14%
45. CC(NCCn1cccn1)c1ccc(F)cc1F (configuration not stated)  1.99%
46. CN(Cc1ccccn1)C1CCCN(Cc2noc(C3CC3)n2)C1 (configuration not stated)  1.82%
47. CC(C)CN1CCC(NC(=O)NCCC(=O)NCc2ccccc2)CC1  1.64%
48. CC(=O)Nc1ccc(F)c(S(=O)(=O)NC(C)(C)C)c1  1.15%
49. O=S(=O)(NCc1ccccc1Cn1cncn1)C1CCCC1  0.674%
50. Cc1nn(CCO)c(C)c1CN1CCN(C2CCCCC2)C(=O)C1  0.541%
51. Cn1cc(CN2CCOCC3(C2)CN(c2ccccc2)C(=O)CO3)cn1 (configuration not stated)  0.436%
52. Cc1ncsc1C(=O)N1CCCC(n2cncn2)C1 (configuration not stated)  0.364%
53. Cc1nnc(CN2CCCC2c2c(C)nn(C)c2Cl)o1 (configuration not stated)  0.174%
54. CC(C)CN(Cc1nnc(-c2ccco2)o1)CC(C)C  0.0773%
55. CN1CCN(C2CCN(CC(O)c3ccccc3F)CC2)C1=O (configuration not stated)  -0.275%
56. NC(=O)C1CCN(C(=O)NCc2ccccc2Cn2ccnc2)CC1  -0.302%
57. CCn1cc(CN2CCCN(C(=O)c3ccn(C)c(=O)c3)CC2)cn1  -0.794%
58. O=C(c1ccc2nncn2c1)N1CCCC(n2ccnc2)C1 (configuration not stated)  -1.14%
59. CC(C)(C)OCC1CN(CC2CC2)S(=O)(=O)c2cnccc2O1 (configuration not stated)  -1.16%
60. O=C(NCc1ccccc1-n1cccn1)N1CCN2CCCCC2C1 (configuration not stated)  -1.2%
61. c1nc2c(c(NC3CCC3)n1)CCNCC2  -1.28%
62. Cc1nn(C)c(N2CCOCC2)c1CNC(C)c1cccs1 (configuration not stated)  -1.47%
63. Cc1cnn(CC2CN(Cc3cccc(C(N)=O)c3)CCO2)c1 (configuration not stated)  -1.52%
64. CC(C)NC(=O)c1nn(C)c(NC(=O)Cc2ccccc2)c1F  -1.73%
65. C[C@H](N)Cn1nc(-c2cccs2)oc1=O  -1.94%
66. O=S(=O)(NC1=NCN(CCc2cccs2)CN1)c1ccc(Cl)cc1  -2.03%
67. Cc1nccn1[C@@H]1CC[C@@H](N(C)S(=O)(=O)c2cccc(F)c2)[C@H]1O  -2.4%
68. CCc1cccc(OCCCN(C)C(=O)CN2CCNC2=O)c1  -2.48%
69. CC(c1nc(C2CC2)no1)N1CCc2c(ncn2C2CC2)C1 (configuration not stated)  -2.52%
70. CCOCC1CN(Cc2ccoc2)Cc2nn(C)cc21 (configuration not stated)  -2.8%
71. CCOc1cc(C(=O)N2CCCC(c3noc(CC)n3)C2)ccn1 (configuration not stated)  -3.65%
72. CC(=O)Nc1ccc(OCc2noc(C(=O)N3CCCCC3)n2)cc1  -3.68%
73. CC(C)Cn1nnnc1SC(C(=O)NCc1cccnc1)C(C)C (configuration not stated)  -4.05%
74. COc1cc(NC(=O)NCc2ccccn2)cc(OC)c1  -4.13%
75. COC1CCN(C(=O)CCn2ccc(=O)[nH]c2=O)CC1  -4.73%
76. COc1ccccc1OCC(=O)NCC(O)(c1cccs1)C1CC1 (configuration not stated)  -5%
77. COCCN1CCN(S(C)(=O)=O)Cc2ccc(C)nc21  -5.06%
78. CC(C)c1nnc2n1CC(CNCc1ccc3c(c1)OCCO3)CC2 (configuration not stated)  -5.92%
79. Cn1c(C2CC2)nc2c1CCN(CC(=O)Nc1nncs1)C2  -6.44%
80. CN(C)CCn1ccc2cc(NC(=O)NCc3ncnn3C)ccc21  -6.52%
81. CC(C)c1nc(C2CCCN2Cc2ccno2)no1 (configuration not stated)  -6.85%
82. Cc1nc(C)n(C2CCCN(C(=O)c3cc(C(N)=O)cs3)C2)n1 (configuration not stated)  -6.86%
83. CCN(CC)CCNCC1CCOC(C)(C)C1 (configuration not stated)  -6.87%
84. CSCc1cccc(S(=O)(=O)NCCCO)c1  -7.5%
85. CCn1cnnc1C1CCN(C(=O)c2cnc(C3CC3)s2)CC1  -7.59%
86. O=C(C1CCCC1)N1CCN(Cc2nc(-c3ccco3)no2)CC1  -7.84%
87. Cc1cnc(C(=O)N2CC(=O)N(c3ccccc3Cl)CC2C)cn1 (configuration not stated)  -8.23%
88. Cc1ccc(C(CNC(=O)NCc2cc[nH]n2)N2CCOCC2)o1 (configuration not stated)  -8.78%
89. CCC1CN(CC(=O)Nc2sccc2C#N)CCO1 (configuration not stated)  -9.29%
90. COCC1COCCC12CCN(C(=O)CCc1ccccc1)CC2 (configuration not stated)  -9.8%
91. CNC(=O)c1ccc(C2CCCN(C(=O)c3c(C)noc3C)C2)nc1 (configuration not stated)  -9.88%
92. CSc1ccc(NCc2csc(CS(C)(=O)=O)n2)cc1F  -9.99%
93. c1ccc(-n2ccc(CNCC3CCCN3c3cccnn3)n2)cc1 (configuration not stated)  -10.2%
94. COCCN1CCN(CC(O)c2ccc(C(F)(F)F)cc2)CC1 (configuration not stated)  -10.7%
95. CN1CCCC(N(C)C(=O)c2ccc(NC(=O)c3ccc[nH]3)cc2)C1 (configuration not stated)  -11.4%
96. CN(CCCOc1ccccc1Cl)C(=O)CN1C[C@H]2CC[C@@H](CC1=O)N2  -11.9%
97. O=C(NCCn1nc2ccccn2c1=O)c1scnc1Cl  -13.9%
98. Cc1cnc(C(=O)N(C)[C@@H]2CCC[C@@H](Oc3ccccc3)[C@@H]2O)cn1  -15.3%
99. CNC(=O)CSc1nc2c(cnn2Cc2ccc(F)cc2)c(=O)[nH]1  -16%
100. Cc1cc(C)n(C2CCCN(C(=O)CCCc3ccccn3)C2)n1 (configuration not stated)  -16.3%
101. O=C(C1CCOCC1)N1CCC2(CC1)CC(Oc1ccccc1)CO2 (configuration not stated)  -17.3%
102. CCC1c2ccsc2CCN1C(=O)NCc1cccnc1N(C)C (configuration not stated)  -17.4%
103. O=C(c1cnccn1)N1CCC(Cc2cnc3[nH]ccc3c2)CC1  -18.6%
104. Cc1csc2nc3n(c(=O)c12)CCN(Cc1c[nH]cn1)CC3  -18.8%
105. Cc1ccc(C(=O)N(C)CC(=O)Nc2cccc(C)n2)cn1  -21.2%
106. COc1ccccc1N1CCC(CNS(=O)(=O)c2c(C)nn(C)c2C)C1 (configuration not stated)  -21.8%
107. O=C(N1CCCCC1)N1CCCC(c2ncncc2-c2ccncc2)C1 (configuration not stated)  -32.1%
108. Cn1cc(CN2CC[C@H](O)[C@@H]2Cc2ccccc2)cn1  -73%
109. Cc1noc(C)c1CN1CC[C@H]2OCC[C@@]2(C(=O)NC2CCCC2)C1  -75.7%
110. CN1CC(=O)N(c2ccccc2)CC12CCN(C(=O)c1cccs1)C2 (configuration not stated)  -79.3%
111. Cc1ccoc1C(=O)N1CCn2nnc(COc3cccnc3)c2C1  -82.5%
112. O=C(O)[C@H]1C[C@@H](C(=O)NCc2ccncc2)CN(Cc2ccccc2)C1  -138%
